# ARFGAP1 inh: inhibitors of rat ARFGAP1. Arfgap1-stimulated ARF1 GTP hydrolysis, GDP FP detection. inhibition, % at 16.5 µM. actives 0.26% (n = 360,000);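 active = inhibition above a per-plate limit, mean inhibition of low control wells plus 3 SD, cut at about 25% in these data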;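 note: 0% = DMSO wells with enzyme and 100% = wells lacking Arfgap1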
# Target sequence (Q62848 1-136 limits assumed): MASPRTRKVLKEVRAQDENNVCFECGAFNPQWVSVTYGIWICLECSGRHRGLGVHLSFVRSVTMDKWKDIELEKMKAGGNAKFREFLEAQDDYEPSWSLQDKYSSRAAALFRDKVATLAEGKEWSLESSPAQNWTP
#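 System: truncated rat Arfgap1 GAP domain / Medium: HEPES-based buffer, pH 7.5 / Also added: N-terminally truncated human ARF1-GTP substrate / Incubation: enzyme reaction 120 min at 25 °C after 20 min preincubation / Measured by: FP of antibody-bound GDP Alexa 633 tracer, ex 620/em 688 nm / Replicates: singlicate, each compound tested once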
# rCAG binder: binds r(CAG) RNA repeats. inhibition, % at 3 µM. AID 651821. actives 1.3% (n = 370,000). r(CAG) RNA repeat, TO-PRO-1 dye displacement fluorescence;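 active = inhibition above the plate cutoff, the mean of all test compounds on that plate plus 3 SD, cut at about 35% in these data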;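 note: 0% = DMSO alone and 100% = 100 µM mitoxantrone as full dye displacement; higher means more dye released from RNA so lower well fluorescence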
# NadD inh: inhibitors of Staphylococcus aureus NadD; AID 602399; inhibition, % at 20 µM; actives 0.78% (n = 360,000); purified NadD enzyme, colorimetric absorbance read-out; in the data active = inhibition above about 26%
# ASAP1 GAP inh: inhibitors of human ASAP1 ArfGAP activity | inhibition, % at 16.5 µM | ASAP1-stimulated ARF1 GTP hydrolysis, GDP FP detection | actives 0.19% (n = 360,000); in the data active = inhibition above about 25%;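 note: 0% = vehicle with enzyme and substrate and 100% = no enzyme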
# Target sequence (Q9ULH1 325-724 limits assumed): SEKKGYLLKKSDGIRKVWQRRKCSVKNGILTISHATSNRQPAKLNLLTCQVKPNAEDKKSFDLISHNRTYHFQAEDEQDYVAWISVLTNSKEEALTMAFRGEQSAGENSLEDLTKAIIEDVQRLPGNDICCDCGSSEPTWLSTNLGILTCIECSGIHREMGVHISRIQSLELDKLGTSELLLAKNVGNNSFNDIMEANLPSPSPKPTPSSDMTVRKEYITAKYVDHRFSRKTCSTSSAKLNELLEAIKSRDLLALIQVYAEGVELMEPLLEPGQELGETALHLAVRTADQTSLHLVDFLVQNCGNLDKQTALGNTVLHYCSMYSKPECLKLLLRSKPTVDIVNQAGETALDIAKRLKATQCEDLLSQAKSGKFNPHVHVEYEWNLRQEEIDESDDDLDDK
# rCAG binder conf: r(CAG) RNA repeat binding, confirmation; actives 70% (n = 4,300); TO-PRO-1 dye displacement fluorescence; inhibition, % at 3 µM; shares compounds with rCAG binder;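 active = inhibition above a per-plate cutoff, the mean inhibition of sample wells plus 3 SD, cut at about 35% in these data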;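 note: loss of TO-PRO-1 fluorescence as compound displaces dye from 1x1 AA loop RNA; 0% = DMSO only wells and 100% = 100 µM mitoxantrone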
# dCAG dye counter: DNA CAG dye complex inhibition counter-screen | shares compounds with rCAG binder | d(CAG) DNA oligo TO-PRO-1 dye displacement, fluorescence | inhibition, % at 3 µM | actives 94% (n = 4,300) | AID 652068;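 active = inhibition above its plate's cutoff, the mean test-well inhibition plus 3 SD, cut at about 4.8% in these data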;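 note: 0% = DNA dye mix with DMSO and 100% = 100 µM mitoxantrone; hits displace the dye from DNA and so lower well fluorescence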
# DNA CAG DR: disrupts DNA CAG TO-PRO-1 complex in dose response | shares compounds with rCAG binder | DNA CAG/GTC duplex TO-PRO-1 dye displacement fluorescence | IC50, µM | actives 20% (n = 250); in the data active = IC50 below about 10 µM
# Starred values were filed as active, the others as inactive; i = inactive; x = no result shown; ! = not confirmed by another sample. This is a sample that favours compounds with a hit; in the whole collection about 2.2% have one here.
SMILES,ARFGAP1 inh,rCAG binder,NadD inh,ASAP1 GAP inh,rCAG binder conf,dCAG dye counter,others
O=C(C1CCCN1S(=O)(=O)c1ccccc1[N+](=O)[O-])N1CCN(c2ccccc2)CC1 (stereo not drawn),x,7,x,x,x,x,
O=S1(=O)N[C@H](Cc2ccccc2)COc2cc(N3CCOCC3)ccc21,8,1,x,-7,x,x,
O=C(Nc1ccc(S(=O)(=O)O)cc1)c1ccc2c(c1)S(=O)(=O)c1ccccc1C2=O,8,40*,-4,0,17,2,
Cc1cccc(Cn2cc(CN3CC(N(C)CCCOC(=O)c4cc5ccccc5o4)CS3(=O)=O)nn2)c1 (stereo not drawn),x,4,x,x,x,x,
CCCN(C)C1CN(Cc2cn(Cc3ccc(C)cc3)nn2)S(=O)(=O)C1 (stereo not drawn),-8,0,2,9,x,x,
C=CCN1C(=O)[C@@H](CC(=O)N2CCCCC2)[C@]2(C(=O)OC)CCCCC=C12,x,5,x,x,x,x,
Cc1cccc(/C=C2/Sc3ccc(C(=O)NCCCN4CCOCC4)cc3NC2=O)c1,11,0,-8,6,x,x,
O=C(Cn1nnc(-c2cc(C(F)(F)F)cc(C(F)(F)F)c2)n1)NNC(=S)Nc1ccc(Cl)cc1,12,66*,9,5,53*,21*,
COc1cc(OC)c(NC(=O)c2cc3ccccc3cc2O)cc1Cl,19,35*,19,10,47*,22*,
CCc1ccc(N2C(=O)Cc3c2nc(N)c(C#N)c3N)cc1,2,16,7,15,x,x,
Cc1ccc(S(=O)(=O)Nc2cc(C(=O)Nc3cc(C)cc(C)c3)ccc2Cl)cc1,-14,36*,1,-4,42*,9.8*,
CCN1CCN(Cc2ccc(NC(=O)c3cc(NC(=O)C4=NN(c5ccccc5)C(=O)C4)cc(OC)c3)cc2C(F)(F)F)CC1,20,38*!,33*,11,33,20*,
C=CCNc1nc(N)c(C(=C(C#N)C#N)c2ccc(Br)cc2)s1,-7,38*,8,3,22,10*,
Cc1ccc(S(=O)(=O)N2[C@@H](c3ccc4c(c3)OCO4)C(C(=O)O)=C[C@H]2C(C)(C)C)cc1,-18,31,-1,-6,x,x,
CC1=NN(c2ccccc2)C(=O)C1/C=C1\NC(=S)NC1=O (stereo not drawn),-5,55*,25,-9,72*,36*,
COc1ccc(CN2C[C@]3(C=C4CCCCC4n4c(=O)n(-c5ccccc5)c(=O)n43)N=C2NC(=O)c2ccccc2)c(OC)c1 (stereo partly drawn),x,52*,x,x,50*,21*,
CCCCN(c1ccccc1)S(=O)(=O)c1ccc2c(c1)CCN2C(=O)CCC(=O)O,4,29,-7,-7,x,x,
O=C(CCC(=O)N1CCN(C2c3ccccc3-c3ccccc32)CC1)Nc1nnc(C(F)(F)F)s1,x,7,x,x,x,x,
O=C(O)c1cc(O)c2c(c1)[C@H]([C@H]1c3cc(C(=O)O)cc(O)c3C(=O)c3c(O[C@@H]4O[C@H](CO)[C@@H](O)[C@H](O)[C@H]4O)cccc31)c1cccc(OC3O[C@H](CO)[C@@H](O)[C@H](O)[C@H]3O)c1C2=O (stereo partly drawn),-7,100*,68*,9,99*,90*,
O=C(Nc1ccccc1Cl)c1cccs1,-8,-4,3,-4,x,x,
N#Cc1cccc(C(=O)C(=O)N2CCCN(Cc3ccc(F)cc3)CC2)c1,1,0,x,0,x,x,
O=C1C(Cl)=C(N2CCC(C(=O)O)CC2)C(=O)c2ccccc21,x,x,3,x,x,x,
COc1cccc(/C=N/Nc2snc(SC)c2C#N)c1,-2,47*,-6,-7,36*,15*,
O=C1C(=Cc2cn(-c3ccccc3)nc2-c2ccc(OCc3ccc(Cl)cc3)cc2)SC(=S)N1CCS(=O)(=O)O,-2,68*,60*,-7,58*,43*,
Cc1ccc(C2CCC3(CCC(=O)N3CCOC(=O)Nc3ccc(F)cc3)CC2)cc1 (stereo not drawn),x,10,x,x,x,x,
SMILES,ARFGAP1 inh,rCAG binder,NadD inh,ASAP1 GAP inh,rCAG binder conf,dCAG dye counter,others
COc1ccccc1C(=O)Nc1ccc(C(=O)Nc2ccccc2C(=O)O)cc1,-4,42*,4,-6,60*,20*,
S=c1[nH]nc(Cc2sc(-c3ccccc3)nc2-c2ccccc2)o1,-4,61*,2,-11,47*,17*,
O=C(O)c1ccc(/C=N/NC(=O)c2cc3ccccc3cc2O)cc1,-11,47*,3,-15,23,7.6*,
O=C(NCC(c1cccs1)N1CCOCC1)c1ccccc1NS(=O)(=O)c1ccc(Cl)cc1 (stereo not drawn),-10,50*,-1,-2,61*,23*,
Cc1[nH]n(-c2ccccc2)c(=O)c1C(=O)c1ccccc1,8,0,-2,-14,x,x,
O=C1CC(=O)N(Cc2ccco2)C(=S)N1,x,x,16,x,x,x,
O=C(/C(=N/N=C/c1ccc(O)c(O)c1O)c1ccccc1)c1ccccc1,12,61*,11,9,74*,42*,
CC(C)=CCCC1(C)C=Cc2c(c(C)cc3c2[nH]c2cc(O)ccc23)O1 (stereo not drawn),16,51*,0,9,30,15*,
CC1(OC(=O)CCc2ccccc2)C(=O)C=C2C=C(c3ccc(C#N)cc3)N(Cc3ccco3)C=C2C1=O (stereo not drawn),7,37*,28,-5,24,16*,
Cc1cccc(CS(=O)(=O)c2ncc(Cl)c(C(=O)Nc3nnc(C(C)C)s3)n2)c1,x,x,8,x,x,x,
Cc1ccccc1-n1c(SC/C(O)=C(\C#N)c2nc3ccccc3[nH]2)nnc1-c1ccncc1,4,8,20,-7,x,x,
Cc1cc(C)c(S(=O)(=O)N2CCN(C(=O)c3cc(=O)[nH]c4ccccc34)CC2)c(C)c1,-5,2,-2,3,x,x,
CCOC(=O)C1=C(CC)Nc2ccccc2N/C1=N\S(=O)(=O)c1ccc2ccccc2c1,-14,36*,-5,0,41*,12*,
CCC(NC(=O)c1ccc2c(c1)c(C)c(C)n2Cc1ccc(Cl)cc1)c1ccccc1 (stereo not drawn),x,13,x,x,x,x,
COc1ccc(-c2ccc(C(=O)NCc3ccc(C(F)(F)F)cc3)c3occc23)c(C)c1,5,5,-15,-5,x,x,
O=C(CSc1n[nH]c(=O)[nH]c1=O)Nc1ccc2c(c1)C(=O)c1ccccc1C2=O,5,40*,54*,-1,43*,17*,
CCNC(=O)C1(C)CCN(C(=O)c2ccccc2F)C1 (stereo not drawn),-3,0,0,-2,x,x,
O=C(O)c1[nH]c2ccc(Cl)cc2c1CCN1C(=O)c2ccccc2C1=O,0,50*,-11,-3,26,6.3*,
O=C(Nc1ccc(N2CCOCC2)c(S(=O)(=O)Nc2ccccc2Cl)c1)c1ccc(F)cc1,14,11,0,5,x,x,
COc1cc(CCNC2=CC(=O)c3ncccc3C2=O)ccc1O,-2,5,4,10,x,x,
CC(C)S(=O)(=O)C1=NSC2=NC(=O)/C(=C\c3ccc(-c4ccccc4)o3)C(=N)N21,-2,38*,13,1,87*,66*,

# Compound activity: PubChem BioAssay, several laboratories
